Shown are actives, neighbours in structure and some others; about 5.8% of the full set was active somewhere.
T cruzi growth-1: T. cruzi proliferation inhibition | T. cruzi beta-gal in NIH3T3, GalScreen luminescence, 90 h | inhibition, % at 8.34 µM | actives 5.9% (n = 77,000) | AID 624255;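 active means mean inhibition above about 93%, with at least 55% of replicates each passing it, limit read from the data, passing the limit was not always enough; inconclusive means only one of those two conditions holds; inactive means neither condition holds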
Pf Dd2 inh: blocks growth of Plasmodium falciparum Dd2 parasites; P. falciparum Dd2 growth, SYBR Green, 72 h; stronger effect = lower value; activity change, % at 10 µM; actives 2.3% (n = 94,000); AID 1159554; in the data active means activity change below about -80%; inconclusive means no clear call, values can overlap the other calls
IDH1 mut inh: blocks human IDH1 R132H reductase activity | actives 0.18% (n = 70,000) | inhibition, % at 10 µM | diaphorase/resazurin fluorescence, 60 min | O75874; in the data active means inhibition above about 34%; inconclusive means no clear call, values can overlap the other calls; inactive means below about 11%;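 further: 0% = DMSO and 100% = no enzyme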
Target sequence (O75874 whole entry R132H): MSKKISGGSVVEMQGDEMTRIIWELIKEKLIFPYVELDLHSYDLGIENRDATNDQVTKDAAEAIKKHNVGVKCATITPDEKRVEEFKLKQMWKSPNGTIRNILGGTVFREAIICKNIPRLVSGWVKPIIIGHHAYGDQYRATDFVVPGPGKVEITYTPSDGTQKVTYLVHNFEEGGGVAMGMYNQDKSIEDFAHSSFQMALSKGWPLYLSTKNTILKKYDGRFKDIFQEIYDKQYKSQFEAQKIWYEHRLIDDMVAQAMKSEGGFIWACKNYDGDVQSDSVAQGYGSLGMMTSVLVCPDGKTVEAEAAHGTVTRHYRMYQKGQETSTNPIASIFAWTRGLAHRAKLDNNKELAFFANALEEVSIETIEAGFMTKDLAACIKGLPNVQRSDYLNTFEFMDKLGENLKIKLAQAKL
KDM4C inh: blocks human GASC-1 (KDM4C) demethylase activity. actives 0.15% (n = 96,000). GST-KDM4C 2-372, H3K9me3 peptide, LANCE TR-FRET. Q9H3R0. inhibition, % at 12.5 µM;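 active means mean replicate inhibition above about 25%, with at least 55% of replicates also reaching it, limit read from the data, passing the limit was not always enough; inconclusive means only one of those two conditions met; inactive means neither condition met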
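Material: N-terminal GST-fused human GASC-1 (KDM4C) fragment, residues 2-372. Input: 10 nM enzyme. Incubation: enzyme reaction 30 min, then detection 60 min, both room temperature. Doses: one test concentration per compound. Read-out basis: inhibition from TR-FRET ratio decrease. Detection: LANCE TR-FRET, excitation 340 nm, emissions 618 and 671 nm.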
T cruzi growth-2: Trypanosoma cruzi proliferation inhibition; shares compounds with T cruzi growth-1; T. cruzi beta-gal in NIH3T3, GalScreen luminescence, 90 h; inhibition, % at 8.35 µM; actives 72% (n = 5,600);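 active means mean replicate inhibition above about 95% and at least 55% of replicates individually reaching it, limit read from the data; inconclusive means only one of the two criteria is met; inactive means neither criterion is met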
T cruzi growth-3: blocks T. cruzi growth in NIH3T3 host cells. inhibition, % at 2.09 µM. T. cruzi beta-gal in NIH3T3, GalScreen luminescence, 90 h. shares compounds with T cruzi growth-1. actives 21% (n = 5,600);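 active means mean inhibition above about 95%, with at least 55% of replicates also reaching it, limit read from the data; inconclusive means meets just one of the two conditions; inactive means meets neither condition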;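 further: plate controls were neutral control median for no effect and positive control median for full effect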
NIH3T3 tox: cytotoxicity in mouse NIH/3T3 fibroblasts | shares compounds with T cruzi growth-1 | NIH/3T3 viability, CellTiter-Glo ATP luminescence, 90 h | cytotoxicity (signal decrease), % at 8.35 µM | actives 14% (n = 5,600);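 active means mean signal decrease across replicates above about 35% based on untreated-well scatter, with enough replicates individually passing, limit read from the data; inconclusive means no rule stated though some were filed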;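 further: 0% = median of neutral control wells and 100% = median of positive control wells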
NIH3T3 tox 2: NIH/3T3 (mouse) viability loss. shares compounds with T cruzi growth-1. NIH/3T3 viability, CellTiter-Glo ATP luminescence, 90 h. inhibition, % at 24.9 µM. actives 56% (n = 5,600). AID 651744;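 active means mean loss of cell viability signal at or above a set limit, and enough replicates individually reaching it; inconclusive means meets only the mean limit or only the replicate share; inactive means meets neither condition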;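 further: 0% = median of neutral control wells and 100% = median of positive control wells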
Starred values were filed as active, the others as inactive; u = inconclusive; x = no result shown.

SMILES	T cruzi growth-1	Pf Dd2 inh	IDH1 mut inh	KDM4C inh	T cruzi growth-2	T cruzi growth-3	NIH3T3 tox	NIH3T3 tox 2
O=C(C[C@H]1CC[C@@H]2[C@H](COC[C@H](O)CN2C(=O)Nc2ccc(Cl)cc2)O1)NCCc1ccncc1	109*	10	x	0	91	83	10	25
COc1ccc(CNC(=O)C[C@@H]2C=C[C@@H](NC(=O)Nc3ccc4c(c3)OCO4)[C@H](CO)O2)cc1	14	26	0	0	x	x	x	x
COc1ccc(C#Cc2ccc([C@@H]3[C@H]4CN(Cc5ccccc5F)CCCCN4[C@H]3CO)cc2)cc1	54	-51	x	-2	x	x	x	x
COc1ccccc1NC(=O)N1C[C@H](O)COC[C@H]2O[C@H](CC(=O)NCCc3ccncc3)CC[C@@H]21	u	x	x	-1	36	-3	-1	-1
C[C@@H]1CN([C@H](C)CO)S(=O)(=O)c2ccc(C3=CCCCC3)cc2O[C@@H]1CN(C)S(=O)(=O)c1ccc(F)cc1	119*	-55	x	0	101*	107*	16	61*
COc1ccc(NC(=O)Nc2ccc3c(c2)C(=O)N([C@@H](C)CO)C[C@H](C)[C@@H](CN(C)Cc2ccc4c(c2)OCO4)OCCCC[C@H](C)O3)cc1	u	-58	x	0	103*	78	-5	105*
COCC#Cc1ccc2c(c1)O[C@H](CN(C)CC1CCOCC1)[C@H](C)CN([C@@H](C)CO)S2(=O)=O	13	-77	x	0	x	x	x	x
N#C[C@H]1[C@H](c2ccc(C#Cc3ccccc3F)cc2)[C@@H](CO)N1C(=O)c1cccnc1	u	-38	x	0	105*	69	4	5
CO[C@H]1CN(C)C(=O)c2ccc(NC(=O)C3CC3)cc2OC[C@@H](C)N(C(=O)c2ccccn2)C[C@H]1C	102*	19	0	-2	53	17	9	0
CCCC#Cc1ccc([C@H]2[C@@H](CO)N3CCCCN(Cc4ccncc4)C[C@@H]23)cc1	115*	-8	x	1	101*	28	u	71*
COc1ccc(S(=O)(=O)N(C)C[C@@H]2OCCCC[C@H](C)Oc3ccc(NC(=O)Nc4ccc5c(c4)OCO5)cc3C(=O)N([C@H](C)CO)C[C@@H]2C)cc1	103*	-81*	x	1	107*	90	10	10
O=C(C[C@H]1C=C[C@@H](NS(=O)(=O)c2ccccc2)[C@@H](CO)O1)NCc1ccncn1	-31	17	0	0	x	x	x	x
COc1ccccc1NC(=O)N[C@@H]1CC[C@@H](CC(=O)N[C@@H](C)c2ccccc2)O[C@@H]1CO	1	4	0	2	x	x	x	x
C[C@@H]1CN([C@H](C)CO)C(=O)c2cc(C#Cc3ccccc3F)cnc2O[C@H]1CN(C)S(=O)(=O)c1ccccc1F	114*	-43	-6	-1	110*	90	39*	u
C[C@@H]1CN([C@@H](C)CO)C(=O)Cc2cc(NC(=O)c3ccncc3)ccc2O[C@H]1CN(C)Cc1ccc(-c2ccccc2)cc1	109*	-66	1	-2	104*	111*	28	103*
COc1cccc(CNC(=O)C[C@@H]2CC[C@@H](NC(=O)C3CC3)[C@H](CO)O2)c1	x	20	0	-2	x	x	x	x
COc1cccc(C(=O)Nc2ccc3c(c2)OC[C@@H](C)N(CCc2ccccc2)C[C@@H](C)[C@@H](OC)CN(C)C3=O)c1	68	-55	0	1	x	x	x	x
C[C@@H]1CCCCO[C@H](CN(C)Cc2ccc(Cl)c(Cl)c2)[C@@H](C)CN([C@H](C)CO)C(=O)c2cc(NC(=O)C3CCCCC3)ccc2O1	92	-22	x	0	x	x	x	x
O=C(c1cnccn1)N1CC[C@@H]2[C@H]1c1cc(-c3cccc(F)c3)ccc1N[C@@H]2CO	101*	10	x	0	104*	74	26	41*
